Reference: ChEMBL document CHEMBL1143052, “Synthesis, antimicrobial, and QSAR studies of substituted benzamides” (2007)

Legend:
Aspergillus ficuum = assay: Antifungal activity against Aspergillus ficuum MTCC 8184 by serial dilution method; assay type: functional
Outline: (§1)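 Broth serial dilution against the fungus in Sabouraud dextrose broth-I.P., run like the antibacterial assay. Compounds came from a DMSO stock, and MIC was determined.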

Bacillus subtilis = assay: Antibacterial activity against Bacillus subtilis MTCC 2063 after 24 hrs; assay type: functional
Outline: (§2)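 Serial broth dilution in double-strength nutrient broth-I.P. Bacteria were grown for 24 h at 37 °C. A DMSO stock was diluted into 1 mL broth tubes to span 5–0.156, then inoculated with a saline suspension of the organism. Tubes were incubated at 37 °C for 24 h and MIC was read. Extra dilutions of the stock then set the exact MIC.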

Aspergillus parasiticus = assay: Antifungal activity against Aspergillus parasiticus MTCC 8189 by serial dilution method; assay type: functional; outline: as §1
Escherichia coli = assay: Antibacterial activity against Escherichia coli MTCC 1652 after 24 hrs; assay type: functional; outline: as §2
Staphylococcus aureus = assay: Antibacterial activity against Staphylococcus aureus MTCC 2901 after 24 hrs

Structure (SMILES): O=C(Nc1ccccc1O)c1ccccc1Cl
- -log(1/MIC) (Aspergillus ficuum): 1.6
- pMIC, log(1/MIC) (Bacillus subtilis): 1
- -log(1/MIC) (Aspergillus parasiticus): 1.3
- pMIC, log(1/MIC) (Escherichia coli): 1.2
- -log(1/MIC) (Staphylococcus aureus): 1.3

Structure (SMILES): COC(=O)c1cccc(O)c1NC(=O)c1ccccc1OCc1ccccc1
- -log(1/MIC) (Aspergillus ficuum): 1.78
- pMIC, log(1/MIC) (Bacillus subtilis): 1.48
- -log(1/MIC) (Aspergillus parasiticus): 1.83
- pMIC, log(1/MIC) (Escherichia coli): 1.35
- -log(1/MIC) (Staphylococcus aureus): 1.48

Structure (SMILES): O=C(Nc1ccc(O)cc1)c1ccccc1Cl
- -log(1/MIC) (Aspergillus ficuum): 1.6
- pMIC, log(1/MIC) (Bacillus subtilis): 1
- -log(1/MIC) (Aspergillus parasiticus): 1.31
- pMIC, log(1/MIC) (Escherichia coli): 1.17
- -log(1/MIC) (Staphylococcus aureus): 1.3

Structure (SMILES): O=C(Nc1ccc(O)cc1)c1cc([N+](=O)[O-])ccc1Cl
- -log(1/MIC) (Aspergillus ficuum): 1.58
- pMIC, log(1/MIC) (Bacillus subtilis): 1.27
- -log(1/MIC) (Aspergillus parasiticus): 1.58
- pMIC, log(1/MIC) (Escherichia coli): 1.27
- -log(1/MIC) (Staphylococcus aureus): 1.37

Structure (SMILES): COc1cccc(C(=O)Nc2ccc(O)cc2)c1[N+](=O)[O-]
- -log(1/MIC) (Aspergillus ficuum): 1.36
- pMIC, log(1/MIC) (Bacillus subtilis): 1.26
- -log(1/MIC) (Aspergillus parasiticus): 1.53
- pMIC, log(1/MIC) (Escherichia coli): 1.26
- -log(1/MIC) (Staphylococcus aureus): 1.36

Structure (SMILES): O=C(Nc1ccccc1O)c1ccccc1
- -log(1/MIC) (Aspergillus ficuum): 1.43
- pMIC, log(1/MIC) (Bacillus subtilis): 0.93
- -log(1/MIC) (Aspergillus parasiticus): 1.23
- pMIC, log(1/MIC) (Escherichia coli): 1.23
- -log(1/MIC) (Staphylococcus aureus): 1.11

Structure (SMILES): Cc1cccc(C(=O)Nc2ccccc2O)c1
- -log(1/MIC) (Aspergillus ficuum): 1.56
- pMIC, log(1/MIC) (Bacillus subtilis): 0.96
- -log(1/MIC) (Aspergillus parasiticus): 1.3
- pMIC, log(1/MIC) (Escherichia coli): 1.26
- -log(1/MIC) (Staphylococcus aureus): 1.16

Structure (SMILES): O=C(Nc1ccccc1O)c1c(O)ccc2ccccc12
- -log(1/MIC) (Aspergillus ficuum): 1.65
- pMIC, log(1/MIC) (Bacillus subtilis): 1.35
- -log(1/MIC) (Aspergillus parasiticus): 1.35
- pMIC, log(1/MIC) (Escherichia coli): 1.29
- -log(1/MIC) (Staphylococcus aureus): 1.23

Structure (SMILES): O=C(Nc1ccccc1)c1ccc2ccccc2c1O
- -log(1/MIC) (Aspergillus ficuum): 1.44
- pMIC, log(1/MIC) (Bacillus subtilis): 1.13
- -log(1/MIC) (Aspergillus parasiticus): 1.3
- pMIC, log(1/MIC) (Escherichia coli): 1.17
- -log(1/MIC) (Staphylococcus aureus): 1.26

Structure (SMILES): O=C(/C=C/c1ccccc1)Nc1ccc(O)cc1
- -log(1/MIC) (Aspergillus ficuum): 1.58
- pMIC, log(1/MIC) (Bacillus subtilis): 0.98
- -log(1/MIC) (Aspergillus parasiticus): 1.58
- pMIC, log(1/MIC) (Escherichia coli): 1.16
- -log(1/MIC) (Staphylococcus aureus): 1.28

Structure (SMILES): Cc1cccc(C(=O)Nc2ccc(O)cc2)c1
- -log(1/MIC) (Aspergillus ficuum): 1.56
- pMIC, log(1/MIC) (Bacillus subtilis): 1.04
- -log(1/MIC) (Aspergillus parasiticus): 1.26
- pMIC, log(1/MIC) (Escherichia coli): 1.2
- -log(1/MIC) (Staphylococcus aureus): 1.26

Structure (SMILES): O=C(Nc1ccccc1O)c1ccc2ccccc2c1O
- -log(1/MIC) (Aspergillus ficuum): 1.58
- pMIC, log(1/MIC) (Bacillus subtilis): 1.2
- -log(1/MIC) (Aspergillus parasiticus): 1.62
- pMIC, log(1/MIC) (Escherichia coli): 1.21
- -log(1/MIC) (Staphylococcus aureus): 1.25

Structure (SMILES): O=C(Nc1ccc(O)cc1)c1ccccc1
- -log(1/MIC) (Aspergillus ficuum): 1.53
- pMIC, log(1/MIC) (Bacillus subtilis): 0.93
- -log(1/MIC) (Aspergillus parasiticus): 1.24
- pMIC, log(1/MIC) (Escherichia coli): 1.23
- -log(1/MIC) (Staphylococcus aureus): 1.23

Structure (SMILES): Cc1ccc(C(=O)Nc2ccccc2O)cc1
- -log(1/MIC) (Aspergillus ficuum): 1.56
- pMIC, log(1/MIC) (Bacillus subtilis): 0.96
- -log(1/MIC) (Aspergillus parasiticus): 1.26
- pMIC, log(1/MIC) (Escherichia coli): 1.2
- -log(1/MIC) (Staphylococcus aureus): 1.16

Structure (SMILES): O=C(Nc1ccccc1O)c1cccc(Cl)c1
- -log(1/MIC) (Aspergillus ficuum): 1.6
- pMIC, log(1/MIC) (Bacillus subtilis): 1.1
- -log(1/MIC) (Aspergillus parasiticus): 1.3
- pMIC, log(1/MIC) (Escherichia coli): 1.2
- -log(1/MIC) (Staphylococcus aureus): 1.16

Structure (SMILES): O=C(Nc1ccccc1O)c1cc([N+](=O)[O-])ccc1Cl
- -log(1/MIC) (Aspergillus ficuum): 1.67
- pMIC, log(1/MIC) (Bacillus subtilis): 1.07
- -log(1/MIC) (Aspergillus parasiticus): 1.52
- pMIC, log(1/MIC) (Escherichia coli): 1.2
- -log(1/MIC) (Staphylococcus aureus): 1.26

Structure (SMILES): COc1cccc(C(=O)Nc2ccccc2O)c1[N+](=O)[O-]
- -log(1/MIC) (Aspergillus ficuum): 1.71
- pMIC, log(1/MIC) (Bacillus subtilis): 1.41
- -log(1/MIC) (Aspergillus parasiticus): 1.71
- pMIC, log(1/MIC) (Escherichia coli): 1.41
- -log(1/MIC) (Staphylococcus aureus): 1.41

Structure (SMILES): Cc1ccc(C(=O)Nc2ccc(O)cc2)cc1
- -log(1/MIC) (Aspergillus ficuum): 1.56
- pMIC, log(1/MIC) (Bacillus subtilis): 0.96
- -log(1/MIC) (Aspergillus parasiticus): 1.32
- pMIC, log(1/MIC) (Escherichia coli): 1.26
- -log(1/MIC) (Staphylococcus aureus): 1.26

Structure (SMILES): O=C(Nc1ccccc1)c1ccccc1OCc1ccccc1
- -log(1/MIC) (Aspergillus ficuum): 1.69
- pMIC, log(1/MIC) (Bacillus subtilis): 1.3
- -log(1/MIC) (Aspergillus parasiticus): 1.69
- pMIC, log(1/MIC) (Escherichia coli): 1.3
- -log(1/MIC) (Staphylococcus aureus): 1.39

Structure (SMILES): O=C(Nc1ccccc1)c1cc([N+](=O)[O-])ccc1Cl
- -log(1/MIC) (Aspergillus ficuum): 1.55
- pMIC, log(1/MIC) (Bacillus subtilis): 1.15
- -log(1/MIC) (Aspergillus parasiticus): 1.42
- pMIC, log(1/MIC) (Escherichia coli): 1.2
- -log(1/MIC) (Staphylococcus aureus): 1.35

Structure (SMILES): O=C(Nc1ccc(O)cc1)c1cccc(Cl)c1
- -log(1/MIC) (Aspergillus ficuum): 1.6
- pMIC, log(1/MIC) (Bacillus subtilis): 1
- -log(1/MIC) (Aspergillus parasiticus): 1.3
- pMIC, log(1/MIC) (Escherichia coli): 1.17
- -log(1/MIC) (Staphylococcus aureus): 1.3

Structure (SMILES): O=C(Nc1ccc(O)cc1)c1cc([N+](=O)[O-])cc([N+](=O)[O-])c1
- -log(1/MIC) (Aspergillus ficuum): 1.69
- pMIC, log(1/MIC) (Bacillus subtilis): 1.38
- -log(1/MIC) (Aspergillus parasiticus): 1.69
- pMIC, log(1/MIC) (Escherichia coli): 1.38
- -log(1/MIC) (Staphylococcus aureus): 1.38

Structure (SMILES): O=C(Nc1ccccc1O)c1ccccc1O
- -log(1/MIC) (Aspergillus ficuum): 1.45
- pMIC, log(1/MIC) (Bacillus subtilis): 0.96
- -log(1/MIC) (Aspergillus parasiticus): 1.2
- pMIC, log(1/MIC) (Escherichia coli): 1.12
- -log(1/MIC) (Staphylococcus aureus): 1.26

Structure (SMILES): O=C(Nc1ccccc1)c1c(O)ccc2ccccc12
- -log(1/MIC) (Aspergillus ficuum): 1.65
- pMIC, log(1/MIC) (Bacillus subtilis): 1.35
- -log(1/MIC) (Aspergillus parasiticus): 1.65
- pMIC, log(1/MIC) (Escherichia coli): 1.35
- -log(1/MIC) (Staphylococcus aureus): 1.35

Structure (SMILES): O=C(Nc1ccc(O)cc1)c1c(O)ccc2ccccc12
- -log(1/MIC) (Aspergillus ficuum): 1.65
- pMIC, log(1/MIC) (Bacillus subtilis): 1.35
- -log(1/MIC) (Aspergillus parasiticus): 1.65
- pMIC, log(1/MIC) (Escherichia coli): 1.35
- -log(1/MIC) (Staphylococcus aureus): 1.23

Structure (SMILES): O=C(Nc1ccc(O)cc1)c1ccc2ccccc2c1O
- -log(1/MIC) (Aspergillus ficuum): 1.57
- pMIC, log(1/MIC) (Bacillus subtilis): 1.25
- -log(1/MIC) (Aspergillus parasiticus): 1.62
- pMIC, log(1/MIC) (Escherichia coli): 1.22
- -log(1/MIC) (Staphylococcus aureus): 1.32

Structure (SMILES): O=C(Nc1ccccc1O)c1cc([N+](=O)[O-])cc([N+](=O)[O-])c1
- -log(1/MIC) (Aspergillus ficuum): 1.58
- pMIC, log(1/MIC) (Bacillus subtilis): 1.38
- -log(1/MIC) (Aspergillus parasiticus): 1.69
- pMIC, log(1/MIC) (Escherichia coli): 1.38
- -log(1/MIC) (Staphylococcus aureus): 1.38

Structure (SMILES): O=C(O)c1cn(C2CC2)c2cc(N3CCNCC3)c(F)cc2c1=O [CIPROFLOXACIN]
- pMIC, log(1/MIC) (Bacillus subtilis): 3.33
- -log(1/MIC) (Escherichia coli): 3.33
- -log(1/MIC) (Staphylococcus aureus): 3.33

Structure (SMILES): O=C(Nc1ccc(O)cc1)c1ccccc1O [OSALMID]
- -log(1/MIC) (Aspergillus ficuum): 1.56
- pMIC, log(1/MIC) (Bacillus subtilis): 0.96
- -log(1/MIC) (Aspergillus parasiticus): 1.26
- pMIC, log(1/MIC) (Escherichia coli): 1.2
- -log(1/MIC) (Staphylococcus aureus): 1.26

Structure (SMILES): O=C(O)c1ccccc1O [SALICYLIC ACID]
- -log(1/MIC) (Aspergillus ficuum): 3.1
- -log(1/MIC) (Aspergillus parasiticus): 3.1
